Results from ChEMBL document CHEMBL1154422, “First characterization of heterogeneous resistance to imipenem in invasive nontypeable Haemophilus influenzae isolates” (2007).
In brackets after ≈: the same amount, converted by molar mass. Activity calls are given as the source filed them. The rule behind the calls is not given here.

Tests used:
Haemophilus influenzae [1] = assay: Antimicrobial activity against imipenem-susceptible invasive nontypeable Haemophilus influenzae isolate 251 by Etest; type: functional
How it was run: (§1)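 Etest MIC on Haemophilus test medium (HTM) agar plates following CLSI guidelines, with a high inoculum (3 × 10^8 to 4 × 10^8 CFU/ml). Strains were maintained on Vitox-supplemented chocolate agar at 37°C with 5% CO2. H. influenzae ATCC 49247 and ATCC 10211 served as quality controls. Interpretation used CLSI breakpoints.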

Haemophilus influenzae [2] = assay: Antimicrobial activity against imipenem-susceptible invasive nontypeable Haemophilus influenzae isolate 187 by Etest; type: functional
How it was run: (§2)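 Imipenem MIC read by Etest on Haemophilus test medium (HTM) agar following CLSI guidelines; inoculum about 3 × 10^8 to 4 × 10^8 CFU/ml. H. influenzae ATCC 49247 and ATCC 10211 served as quality controls. Interpretation used CLSI breakpoints. Strains were maintained on Vitox-supplemented chocolate agar at 37°C with 5% CO2.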

Haemophilus influenzae [3] = assay: Antimicrobial activity against Haemophilus influenzae Rd transformed with ftsI gene from imipenem-resistant invasive nontypeable Haemophilus influenzae isolate 183 by Etest; type: functional
How it was run: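 Recipient strain Rd (ATCC 51907) was electroporated with the PCR-amplified full-length ftsI gene plus flanking DNA from strain 183, then selected on HTM agar with 4 μg/ml imipenem. Imipenem MIC was then read by Etest on HTM agar per CLSI, in triplicate on separate days, and reported as a range.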

Haemophilus influenzae [4] = assay: Antimicrobial activity against imipenem-resistant invasive nontypeable Haemophilus influenzae isolate 183 by Etest; type: functional; how it was run: as §2
Haemophilus influenzae [5] = assay: Antimicrobial activity against imipenem-susceptible invasive nontypeable Haemophilus influenzae isolate 244 by Etest; type: functional; how it was run: as §2
Haemophilus influenzae [6] = assay: Antimicrobial activity against imipenem-resistant invasive nontypeable Haemophilus influenzae isolate 184 by Etest; type: functional; how it was run: as §2
Haemophilus influenzae [7] = assay: Antimicrobial activity against imipenem-susceptible Haemophilus influenzae Rd by Etest; type: functional
How it was run: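 Etest MIC on HTM agar per CLSI, inoculum 3 × 10^8 to 4 × 10^8 CFU/ml, with strains grown on Vitox-supplemented chocolate agar at 37°C with 5% CO2. Imipenem and ampicillin MICs were tested in triplicate on separate days and reported as the range. ATCC 49247 and ATCC 10211 were the quality controls.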

Haemophilus influenzae [8] = assay: Antimicrobial activity against imipenem-susceptible invasive nontypeable Haemophilus influenzae isolate 248 by Etest; type: functional; how it was run: as §2
Haemophilus influenzae [9] = assay: Antimicrobial activity against imipenem-resistant invasive nontypeable Haemophilus influenzae isolate 184 at 1.56 uM by Etest; type: functional, organism-based
How it was run: (§3)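 CCCP was made up as a 100 mM DMSO stock and added to HTM agar at final 3.12, 1.56, 0.781 or 0.390 μM. Imipenem Etest was run on these plates per CLSI on HTM agar.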

Haemophilus influenzae [10] = assay: Antimicrobial activity against imipenem-resistant invasive nontypeable Haemophilus influenzae isolate 183 at 1.56 uM by Etest; type: functional, organism-based; how it was run: as §3
Haemophilus influenzae [11] = assay: Antimicrobial activity against imipenem-resistant invasive nontypeable Haemophilus influenzae isolate 184 by Etest in presence of 0.781 uM efflux pump inhibitor carbonyl cyanide m-chlorophenyl-hydrazone; type: functional, organism-based; how it was run: as §3
Haemophilus influenzae [12] = assay: Antimicrobial activity against imipenem-resistant invasive nontypeable Haemophilus influenzae isolate 184 by Etest in presence of 0.390 uM efflux pump inhibitor carbonyl cyanide m-chlorophenyl-hydrazone; type: functional, organism-based; how it was run: as §3
Haemophilus influenzae [13] = assay: Antimicrobial activity against imipenem-resistant invasive nontypeable Haemophilus influenzae isolate 183 by Etest in presence of 0.390 uM efflux pump inhibitor carbonyl cyanide m-chlorophenyl-hydrazone; type: functional, organism-based; how it was run: as §3
Haemophilus influenzae [14] = assay: Antimicrobial activity against imipenem-resistant invasive nontypeable Haemophilus influenzae isolate 183 by Etest in presence of 0.781 uM efflux pump inhibitor carbonyl cyanide m-chlorophenyl-hydrazone; type: functional, organism-based; how it was run: as §3
Haemophilus influenzae [15] = assay: Antimicrobial activity against imipenem-resistant invasive nontypeable Haemophilus influenzae isolate 183 by standard broth dilution method; type: functional
How it was run: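 Imipenem MIC by CLSI standard broth dilution method; inoculum 5 × 10^5 CFU/ml.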

Haemophilus influenzae [16] = assay: Antimicrobial activity against imipenem-resistant invasive nontypeable Haemophilus influenzae isolate 184 by standard broth dilution method; type: functional
How it was run: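 Broth dilution MIC per CLSI standard procedure. Inoculum 5 × 10^5 CFU/ml, lower than the Etest inoculum. Strain first grown on Vitox-supplemented chocolate agar at 37°C with 5% CO2. Beta-lactamase checked by nitrocefin stick test.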

Haemophilus influenzae [17] = assay: Antimicrobial activity against Haemophilus influenzae ATCC 10211 by Etest; type: functional; how it was run: as §1

Row | Structure (SMILES) | MIC (Haemophilus influenzae [1]) | MIC (Haemophilus influenzae [2]) | MIC (Haemophilus influenzae [3]) | MIC (Haemophilus influenzae [4]) | MIC (Haemophilus influenzae [5]) | MIC (Haemophilus influenzae [6]) | MIC (Haemophilus influenzae [7]) | MIC (Haemophilus influenzae [8]) | Activity (Haemophilus influenzae [9]) | Activity (Haemophilus influenzae [10]) | Activity (Haemophilus influenzae [11]) | Activity (Haemophilus influenzae [12]) | Activity (Haemophilus influenzae [13]) | Activity (Haemophilus influenzae [14]) | MIC (Haemophilus influenzae [15]) | MIC (Haemophilus influenzae [16]) | MIC (Haemophilus influenzae [17])
1 | CC1(C)S[C@@H]2[C@H](NC(=O)[C@H](N)c3ccccc3)C(=O)N2[C@H]1C(=O)O [AMPICILLIN] | 0.125 µg/mL (≈ 0.358 µM) | 0.19 µg/mL (≈ 0.544 µM) | 0.38 µg/mL (≈ 1.09 µM) | 0.75 µg/mL (≈ 2.15 µM) | 0.25 µg/mL (≈ 0.715 µM) | 0.5 µg/mL (≈ 1.43 µM) | 0.064 µg/mL (≈ 0.183 µM) | 0.125 µg/mL (≈ 0.358 µM) |  |  |  |  |  |  |  |  | 
2 | CO/N=C(\C(=O)N[C@@H]1C(=O)N2C(C(=O)O)=C(COC(C)=O)CS[C@H]12)c1csc(N)n1 [CEFOTAXIME] | 0.016 µg/mL (≈ 0.0351 µM) | 0.047 µg/mL (≈ 0.103 µM) |  | 0.047 µg/mL (≈ 0.103 µM) | 0.016 µg/mL (≈ 0.0351 µM) | 0.125 µg/mL (≈ 0.274 µM) | 0.5 µg/mL (≈ 1.1 µM) | 0.016 µg/mL (≈ 0.0351 µM) |  |  |  |  |  |  |  |  | 
3 | CO/N=C(\C(=O)N[C@@H]1C(=O)N2C(C(=O)O)=C(CSc3nc(=O)c(O)nn3C)CS[C@H]12)c1csc(N)n1 [CEFTRIAXONE] |  |  | < 0.016 µg/mL | 0.032 µg/mL (≈ 0.0577 µM) |  |  | < 0.016 µg/mL |  |  |  |  |  |  |  |  |  | 
4 | O=C(N[C@H](CO)[C@H](O)c1ccc([N+](=O)[O-])cc1)C(Cl)Cl [CHLORAMPHENICOL] | 0.25 µg/mL (≈ 0.774 µM) | 0.38 µg/mL (≈ 1.18 µM) |  | 0.38 µg/mL (≈ 1.18 µM) | 0.38 µg/mL (≈ 1.18 µM) | 0.5 µg/mL (≈ 1.55 µM) |  | 0.38 µg/mL (≈ 1.18 µM) |  |  |  |  |  |  |  |  | 
5 | C[C@@H](O)[C@H]1C(=O)N2C(C(=O)O)=C(SCCNC=N)C[C@H]12 [IMIPENEM ANHYDROUS] | 0.5 µg/mL (≈ 1.67 µM) | 1.5 µg/mL (≈ 5.01 µM) | 4 µg/mL (≈ 13.4 µM) | ≥ 32 µg/mL | 0.5 µg/mL (≈ 1.67 µM) | ≥ 32 µg/mL | 0.38 µg/mL (≈ 1.27 µM) | 0.25 µg/mL (≈ 0.835 µM) | inactive | inactive | Active | Active | Active | Active | 2 µg/mL (≈ 6.68 µM) | 1 µg/mL (≈ 3.34 µM) | 1.5 µg/mL (≈ 5.01 µM)
